Compound activity from PubChem BioAssay.
HKDC1 act: increases human hexokinase HKDC1 activity; Q2TB90; recombinant HKDC1, G6PDH/diaphorase resazurin fluorescence; stronger effect = lower value; activity change, negative = activation, % at 20 µM; actives 0.056% (n = 340,000); AID 493187;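 active = activation of 40% or more at 20 µM, a change of -40% or lower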
Target sequence (Q2TB90 whole entry, looked up): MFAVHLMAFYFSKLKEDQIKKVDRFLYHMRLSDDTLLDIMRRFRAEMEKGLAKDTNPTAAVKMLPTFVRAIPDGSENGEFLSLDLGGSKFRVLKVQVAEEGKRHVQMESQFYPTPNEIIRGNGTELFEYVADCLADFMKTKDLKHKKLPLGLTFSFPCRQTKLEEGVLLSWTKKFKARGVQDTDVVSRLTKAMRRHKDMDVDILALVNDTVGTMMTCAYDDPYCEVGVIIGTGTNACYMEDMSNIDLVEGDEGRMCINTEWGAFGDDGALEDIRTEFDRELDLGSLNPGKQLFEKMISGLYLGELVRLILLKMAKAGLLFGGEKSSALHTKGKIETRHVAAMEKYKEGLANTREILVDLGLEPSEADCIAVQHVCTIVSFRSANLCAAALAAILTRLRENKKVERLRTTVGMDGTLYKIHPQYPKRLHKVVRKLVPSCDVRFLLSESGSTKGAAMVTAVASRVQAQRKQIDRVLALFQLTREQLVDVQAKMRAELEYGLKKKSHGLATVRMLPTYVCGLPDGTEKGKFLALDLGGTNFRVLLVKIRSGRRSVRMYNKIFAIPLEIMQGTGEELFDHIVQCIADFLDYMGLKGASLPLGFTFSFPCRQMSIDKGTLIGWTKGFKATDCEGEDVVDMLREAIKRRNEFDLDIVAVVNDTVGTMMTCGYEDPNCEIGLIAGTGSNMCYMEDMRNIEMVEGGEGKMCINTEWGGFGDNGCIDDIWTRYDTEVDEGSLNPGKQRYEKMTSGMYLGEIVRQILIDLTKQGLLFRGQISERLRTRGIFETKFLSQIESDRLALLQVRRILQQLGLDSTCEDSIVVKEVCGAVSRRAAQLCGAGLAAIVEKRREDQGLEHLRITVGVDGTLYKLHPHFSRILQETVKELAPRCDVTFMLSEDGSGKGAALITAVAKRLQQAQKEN
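Material: in-house human HKDC1 enzyme, G6PDH and diaphorase coupling enzymes | Quantity: HKDC1 at 5 µg/mL final | Medium: Tris buffer at pH 8.0 containing MgCl2 | Compound dosing: 20 µM single dose | Schedule: 90 min reaction at room temperature, dark | Measured by: Resorufin fluorescence, 525/613 nm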
Hits are given with their value; – = inactive. Only a sample is shown.

SMILES	HKDC1 act
CCOC(=O)C1=C(O)c2ccccc2C(=O)/C1=C\c1ccc(CC)cc1	–
COc1cc(SC#N)ccc1N=Cc1c(C)[nH]n(-c2ccc(Cl)cc2)c1=O	-40.7
COc1ccccc1N(C)S(=O)(=O)c1ccc(Cl)c(C(=O)NCC2(N(C)C)CCCCC2)c1	–
COc1ccc(-c2oc(NC(=O)CCl)c(C#N)c2-c2ccc(OC)cc2)cc1	–
O=[N+]([O-])c1ccc(-c2csc(N/N=C/c3cccnc3)n2)cc1	–
CCN1/C(=C/C=C/c2oc3ccc4ccccc4c3[n+]2CC)Oc2ccc3ccccc3c21	–
NC(=S)N=Nc1c(O)cc(O)c2[nH]c(=O)ccc12	–
COc1ccc(NC(=O)c2cc3ccccc3cc2O)cc1	–
O=C(O)c1cccc2cccc(-c3c4ccc(=O)c(O)c-4oc4c(O)c(O)ccc34)c12	–
O=C(O)c1ccc2c(=O)n(-c3ccccc3)c(=S)[nH]c2c1	–
[S-]c1nnc(-c2ccc(Br)cc2)n1-c1ccccc1.[Zn+2]	–
O=C(Nc1ccc2nc(-c3ccco3)c(-c3ccco3)nc2c1)N1CCCCCC1	–
CCOC(=O)N1CCN(c2cc(NCCC(=O)O)c3c4c(onc24)-c2ccccc2C3=O)CC1	–
Cc1cccc(NC2=C/C(=N/S(=O)(=O)c3cccs3)c3ccccc3C2=O)c1	–
CC(C)C(C(=O)O)N1C(=O)/C(=C/C=C/c2ccco2)SC1=S (centres undefined)	–
Cc1ccc(C(=O)c2coc3c2C(=O)C(=O)c2ccccc2-3)cc1	–
Cc1onc(-c2ccccc2)c1C(=O)NNC(=S)NC(=O)c1ccc(Br)cc1	-51
CCN1CCN(c2cc3c(nn2)Oc2ccccc2N3C)CC1	-43.8
Cc1cc(C)nc(/N=c2/ssnc2Cl)c1	-136.6
Oc1ccc(/C=N/NC(=S)Nc2cccnc2)c(O)c1	-40
O=C(CNC(=O)c1cccs1)N/N=C/c1ccc(O)cc1O	-46
CC1=NNC(=O)/C1=C\c1cn(-c2ccccc2)nc1-c1ccc(Cl)cc1	–
C=CC(=O)N1C/C(=C/c2ccccc2)C(=O)/C(=C\c2ccccc2)C1	–
O=C1OC(c2ccc3ccccc3c2O)(c2ccc3ccccc3c2O)c2ccccc21	–
O=C(CSc1n[nH]c(-c2cccnc2)n1)Nc1ccc([N+](=O)[O-])cc1Br	–
SMILES	HKDC1 act
CC(=NNC(=S)N1CC2CCC(CC2)C1)c1cnccn1	-47
O=C1NN(c2ccccc2)C(=O)/C1=C/c1ccc(Sc2ccc(Cl)cc2)o1	–
Cc1nc([N+](=O)[O-])c(Br)n1CC(=O)c1ccc2ccccc2c1	–
CN(C)c1ccc(C=c2c3cc(O)ccc3n3c2cc(-c2ccccc2)[n+]3C)cc1	–
CC(=NNc1nc2ccccc2o1)c1cc2ccccc2cn1	-48
O=C(CCCCC(=O)Sc1ccccc1)Sc1ccccc1	–
COc1ccc(N2CCN(C(=O)CSc3nnc4c(C)cc5c(C)cc(C)cc5n34)CC2)cc1	–
COc1ccc(-c2csc(Nc3ccc(S(N)(=O)=O)cc3)n2)cc1	-41.5
Oc1ccc(/C=N/Nc2ccnc3cc(Cl)ccc23)c(O)c1O	–
Cn1c(-c2ccccc2)c(C(=O)CC#N)c2ccccc21	-45.2
O=C(N/N=C/c1ccccc1OC(=O)c1ccc2c(c1)OCO2)c1ccccc1	-48
O=C(CNC(=O)c1ccncc1)N/N=C/c1ccc(O)cc1O	-40.6
c1ccc2oc(C3=NNC(=NC4CC4)SC3)cc2c1	-47
COC(=O)c1cc(=O)n(Cc2ccc(OC)cc2)c(=NCc2ccc(OC)cc2)s1	-43
O=C1C=CC(=O)c2c(O)c(CO)c(CO)c(O)c21	–
Cn1c2ccccc2c(=O)c2c(=O)n(-c3ccccc3)c(C3CCCCC3)nc21	–
Cc1ccc(C(=O)ONc2ccc(N=NC(=O)c3ccccc3O)cc2)cc1	–
CCc1nc2c(c(=O)c3ccccc3n2C)c(=O)n1-c1ccc(F)cc1	–
CCOC(=O)C1=C(Cc2ccc(Cl)cc2)C(=O)c2ccccc2C1=O	–
O=C(C1=C(c2ccccc2)C(=O)c2ccccc2C1=O)c1ccccc1	–
COc1cc(/C=C2/C(=O)NN(c3ccc(Cl)c(Cl)c3)C2=O)cc([N+](=O)[O-])c1O	–
COCCNc1ccc([N+](=O)[O-])cc1C(=O)Nc1cccc(C)n1	-57.6
COc1ccc(CN2C=C3C(=O)C(C)(OC(=O)C4CCCC4)C(=O)C=C3C=C2c2ccsc2)cc1 (centres undefined)	–
O=C1C(Cl)=C(N2CCN(c3ccccc3[N+](=O)[O-])CC2)C(=O)c2ccccc21	–
Cc1ccc(NC(=O)CN2C(=O)S/C(=C/c3ccc(-c4cc(C(=O)O)ccc4C)o3)C2=O)cc1C	–
SMILES	HKDC1 act
Cc1ccccc1N=C1NN=C(c2ccccc2F)CS1	-47
O=S(=O)(NC1c2cccc3cccc(c23)C1N1CCN(CCO)CC1)c1ccccc1 (centres undefined)	-66.1
CCOC(=O)/C=C(\C)Sc1cc(O)c2ccccc2c1O	–
CN(C)c1ccc(Cc2cc3c(O)ccc(O)c3cc(Cc3ccc(N(C)C)cc3)c2=O)cc1	–
CCCN(CCC)C(=O)c1cc([N+](=O)[O-])cc2c1-c1ccc([N+](=O)[O-])cc1C2=C(C#N)C#N	–
COc1ccccc1N(CC(=O)N/N=C/c1c(O)ccc2ccccc12)S(C)(=O)=O	-40
N=C1/C(=C\c2coc3ccccc3c2=O)C(=O)N=C2SC(c3ccncc3)=NN12	–
NS(=O)(=O)c1ccc(N=Nc2c(=O)[nH]n3c(=O)c4c([nH]c23)CCCC4)cc1	–
O=S(=O)(NC1c2cccc3cccc(c23)C1N1CCNCC1)c1ccccc1 (centres undefined)	-55.8
O=c1[nH][nH]c2c(N=Cc3ccccc3O)ccc(F)c12	–
CCOC(=O)c1ccc(NC(=O)CSc2n[nH]c(-c3ccncc3)n2)cc1	–
O=C1NC(=S)N/C1=C/c1cc2c(cc1[N+](=O)[O-])OCO2	-66.8
COC1=CC(=O)C(OC)=C(OC)C1=O	–
CC(=O)C1=C(c2ccccc2)N(C(C)=O)n2c(C)nnc2S1	-314.6
CCOC(=O)c1c(C)[nH]c(C2=NNC(=Nc3ccc(OCC)cc3)SC2)c1C	-137
CC(C)C(=O)N(c1cc2sc(=O)oc2c2ccccc12)S(=O)(=O)c1cccs1	–
O=C1C(=C(I)I)c2ccccc2-c2ccccc21	–
CCNc1ccc(Br)cc(C(=O)/C=C/c2c(Cl)cccc2Cl)c1=O	–
Cc1ccc(S(=O)(=O)N2CCN(C(=O)CN3C(=O)NC4(CCCCC4)C3=O)CC2)c(C)c1	–
CCC(c1ccccc1)C(CC)c1cc(O)c(O)c(O)c1 (centres undefined)	–
CCOc1ccc(N)c(SSc2cc(OCC)ccc2N)c1	-42
COc1ccc(CN2C(=O)c3cccnc3C2Nc2cc(Cl)ccc2OC)cc1 (centres undefined)	–
Cc1ccc(C)c(S(=O)(=O)Nc2ccc(O)c3ccccc23)c1	–
COc1ccccc1C1=NNC(=Nc2cccc(S(=O)(=O)N(C)C)c2)SC1	-202
COc1ccccc1/C=C\C(=O)NCC(=O)N/N=C/c1ccc(O)cc1O	-41
C=CC(=O)N1C/C(=C/c2ccc(Cl)cc2)C(=O)/C(=C\c2ccc(Cl)cc2)C1	–
Cc1cccc(/C=C/C(=O)c2ccc([N+](=O)[O-])o2)c1	–
Cc1cc(C)n(CCC(=O)N/N=C/c2ccc(O)cc2O)n1	-42.3
CC(=O)NC1=C(N(C)C2CCS(=O)(=O)C2)C(=O)c2ccccc2C1=O (centres undefined)	–
Cc1nnc(N=c2ssnc2Cl)o1	-88.2
